The list is not random: actives were taken first. Their share in the collection is about 1.6%.
ADAM17 inh: ADAM17 inhibition, QFRET primary screen; recombinant ADAM17, EDANS/DABCYL FRET peptide cleavage; inhibition, % at 6.95 µM; hit rate 0.83% among 370,000;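 active = inhibition above the mean of compounds lying between control limits plus 3 SD, set per campaign, cut at about 8.5% in these data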;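 note: 0% = DMSO-only wells as the low control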
Tn6 DDE FP: DD(E)-Tn6 binding inhibition, primary FP screen; P02675; Fibrin DD(E) TRITC-Tn6 fluorescence polarization displacement; hit rate 0.21% among 370,000; inhibition, % at 8.3 µM;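 active = inhibition above a per-campaign cutoff: mean of compounds within control limits plus 3 SD, cut at about 15% in these data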;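 note: 0% = median of all compound wells on the plate and 100% = blocking peptide control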
ADAM10 inh: ADAM10 inhibition, QFRET primary screen; O14672; recombinant ADAM10, EDANS/DABCYL FRET peptide cleavage, 3 h; inhibition, % at 7 µM; hit rate 0.62% among 370,000; AID 720582;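 active = inhibition above a per-campaign cutoff equal to the mean of compounds falling between control-based bounds plus 3 SD, cut at about 20% in these data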;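 note: 0% = DMSO wells while the 100% control is not disclosed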
Target sequence (O14672 214-748 limits assumed): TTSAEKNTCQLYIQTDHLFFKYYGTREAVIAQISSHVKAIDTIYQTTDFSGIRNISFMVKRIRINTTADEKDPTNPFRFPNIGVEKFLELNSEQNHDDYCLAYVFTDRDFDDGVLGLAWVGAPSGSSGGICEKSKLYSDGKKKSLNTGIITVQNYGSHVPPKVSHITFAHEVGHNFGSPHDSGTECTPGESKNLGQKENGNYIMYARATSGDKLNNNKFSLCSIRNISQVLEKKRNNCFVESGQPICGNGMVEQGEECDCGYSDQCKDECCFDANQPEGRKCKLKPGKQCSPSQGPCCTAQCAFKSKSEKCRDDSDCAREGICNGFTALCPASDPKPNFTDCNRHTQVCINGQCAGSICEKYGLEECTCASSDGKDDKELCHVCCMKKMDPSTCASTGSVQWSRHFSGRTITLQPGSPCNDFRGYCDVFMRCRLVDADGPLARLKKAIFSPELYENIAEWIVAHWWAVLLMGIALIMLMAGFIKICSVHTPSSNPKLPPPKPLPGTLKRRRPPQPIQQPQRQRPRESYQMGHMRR
DDE Tn7 FP inh: DD(E)-Tn7 binding inhibition, primary FP screen; inhibition, % at 8.3 µM; FP displacement of FITC-Tn7 peptide from fibrin DD(E); 0% = median of compound wells per plate; hit rate 0.13% among 370,000; P02675;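 active = inhibition above the mean of compounds falling within the control limits plus 3 SD of them, cut at about 14% in these data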;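 note: 0% = plate median of compound wells and 100% = 10 µM Aha-Tn7 peptide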
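Assay system: human fibrin DD(E) protein / Input: 2 µM fibrin DD(E) / Benchmarks: high control of 10 µM Aha-Tn7 peptide / Measured by: fluorescence polarization of the labelled Tn7 tracer / Medium: Tris buffer with calcium and detergent, pH 7.8 / Timing: 10 min compound pre-incubation, 3 h probe incubation at room temperature / Repeats: one replicate per compound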
MT1-MMP act inh: MT1-MMP (human) activation inhibition. HT1080 RFP-PRO-GFP cells, GFP/RFP ratio fluorescence, overnight; percent of plate control window, DMSO zero. GFP/RFP ratio change, % at 20 µM. hit rate 0.061% among 360,000. AID 651647;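 active = GFP/RFP ratio change of at least 30% with cell ATP level not reduced by more than half and red fluorescence within 50% of control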
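Assay system – RFP-PRO-GFP reporter HT1080 cells · Compound dosing – single dose of 20 µM compound, 1% DMSO final · Incubation – overnight compound exposure at 37 °C · Measure – GFP/RFP fluorescence ratio · Benchmarks – DMSO wells and RFP-L50D-GFP cells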
ADAM10 confirm: human ADAM10 inhibition, confirmation; shares compounds with ADAM10 inh; ADAM10 QFRET peptide cleavage, EDANS fluorescence; inhibition, % at 6.95 µM; hit rate 1% among 2,100; AID 743208;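 active = inhibition above about 20% chosen separately for each screening run, limit read from the data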;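 note: 0% = DMSO wells and 100% = marimastat wells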
ADAM17 ctr: ADAM17 inhibition, counter-screen for ADAM10 exosite hits. ADAM17 QFRET peptide cleavage, EDANS fluorescence. hit rate 0.5% among 2,100. shares compounds with ADAM10 inh. AID 743214. inhibition, % at 6.95 µM;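 active = mean triplicate inhibition above the solvent-only control wells' mean plus 3 SD, cut at about 12% in these data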;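 note: 0% = DMSO wells and 100% = marimastat wells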
ADAM10 counter: counter-screen for ADAM17 exosite inhibitors: inhibitors of human ADAM10. shares compounds with ADAM17 inh. recombinant ADAM10, EDANS/DABCYL FRET peptide cleavage, 3 h. inhibition, % at 6.95 µM. hit rate 47% among 2,900. AID 743256;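 active = mean inhibition over the triplicate runs exceeds the activity threshold set in the earlier primary screen, cut at about 20% in these data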;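 note: 0% = DMSO wells and 100% = marimastat wells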
ADAM17 confirm: confirmation of inhibitors of human ADAM17; shares compounds with ADAM17 inh; AID 743257; inhibition, % at 6.95 µM; hit rate 65% among 2,900; recombinant ADAM17, EDANS/DABCYL QFRET peptide cleavage;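 active = mean inhibition across replicates above the hit cutoff set in the primary screen, cut at about 8.5% in these data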;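 note: 0% = DMSO wells and 100% = marimastat wells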
Active calls of the source: *; · = not tested or not shown.

SMILES | ADAM17 inh | Tn6 DDE FP | ADAM10 inh | DDE Tn7 FP inh | MT1-MMP act inh | ADAM10 confirm | ADAM17 ctr | ADAM10 counter | ADAM17 confirm
CCc1ccc(NC(=O)c2ccc(F)c(S(=O)(=O)NCC3COc4ccccc4O3)c2)cc1 (configuration not stated) | 13* | -4 | 29* | -4 | -2 | 12 | 4 | 43* | 19*
CCOC(=O)[C@@H]1[C@H]2COc3ccc(Br)cc3[C@@H]2N2C(=O)N(c3ccc(Br)cc3)C(=O)[C@]12C | -1 | 3 | 3 | 0 | -1 | · | · | · | ·
Nc1c(Cl)cc(-c2csc(N3CCCC3c3nc4cc(Cl)c(N5CCCCC5)cc4n3CCCO)n2)cc1Cl (configuration not stated) | 5 | -3 | 11 | 0 | -1 | · | · | · | ·
CC(C)C[C@H](NC(=O)c1nc[nH]c1C(=O)NC1CCN(C(=O)OC(C)(C)C)CC1)C(=O)OCc1ccccc1 | 16* | 1 | 37* | -12 | -1 | 9 | 3 | 29* | 16*
CC(C)C[C@H](NC(=O)c1nc[nH]c1C(=O)NC1CCN(C(=O)OC(C)(C)C)CC1)C(=O)OC(C)(C)C | 9.4* | 5 | 24* | -12 | -14 | 3 | 0 | 32* | 16*
CCCCCC(=O)N1C[C@H](n2cc(-c3ccc(F)cc3)nn2)[C@@H](O)C[C@@H]1c1ccc(Cl)cc1 | 13* | 11 | 31* | -5 | 4 | 7 | 2 | 26* | 13*
O=C(CNS(=O)(=O)c1cc2ccccc2s1)N1CCN(c2ccccn2)CC1 | -1 | 12 | -1 | 6 | · | · | · | · | ·
COc1ccc(NC(=O)CN(C)C(=O)c2cn(-c3ccccc3)nc2-c2ccc(Cl)cc2)cc1 | 10* | 0 | 20* | 7 | 1 | 7 | 2 | 38* | 18*
Cc1cc(C)c2nc(NCc3ccccc3O)sc2c1 | -3 | -8 | 11 | -4 | 0 | · | · | · | ·
COc1ccc(NC(=O)c2cc(-c3cc(Cl)ccc3OC)n[nH]2)c(OC)c1 | 13* | -7 | 29* | -2 | 6 | 7 | 2 | 35* | 18*
Cc1noc(C)c1COc1ccc(C(=O)OCC(=O)Nc2cccc(S(=O)(=O)N3CCOCC3)c2)cc1 | 11* | 10 | 25* | 2 | 0 | 3 | 0 | 29* | 13*
Cn1c(=O)c2c(nc(Oc3ccccc3Br)n2C)n(C)c1=O | -3 | 5 | 6 | 1 | -5 | · | · | · | ·
Cc1ccsc1/C=N/NC(=O)c1nnn(-c2nonc2N)c1CN(C)c1ccccc1 | 7 | -7 | 22* | 3 | 1 | 2 | 1 | · | ·
Cc1ccc(C(=O)Nc2cccc([N+](=O)[O-])c2)cc1S(=O)(=O)Nc1ccc(NC(=O)c2ccccc2)cc1 | 15* | 9 | 37* | 7 | -1 | 6 | 1 | 35* | 23*
C=CCCC(=O)N1CCC(C(=O)NC2CCCc3ccccc32)CC1 (configuration not stated) | 2 | -2 | -2 | 1 | · | · | · | · | ·
CCCCOCCCNC(=O)C[C@@H]1C(=O)N2CCCC3=C2[C@@]1(C(=O)OCC)CCC3 | -1 | -3 | -5 | 5 | · | · | · | · | ·
COc1ccc(NC(=O)c2ccc3c(=O)n(-c4ccc(OC)cc4OC)c(=S)[nH]c3c2)cc1 | 9.1* | -7 | 24* | -11 | 4 | 4 | 1 | 18 | 4
CC(C)C[C@H](NC(=O)c1nc[nH]c1C(=O)N1CCN(C(=O)OC(C)(C)C)CC1)C(=O)OCc1ccccc1 | 9.9* | -7 | 25* | -4 | 7 | 2 | 1 | 27* | 11*
COc1ccccc1C(=O)Nc1ccc(S(=O)(=O)N2CCc3ccccc32)cc1 | 3 | -5 | 6 | 3 | 1 | · | · | · | ·

Assay outcomes as filed in PubChem BioAssay.
